Numbered stars: 1 amine (or outer) side, 2 acyl side, 3 side chain; on linkers, the order of the positions; unused ones are H or OH. Bridge positions count the residues as written; N and C are the ends. Square brackets hold non-standard residues; d marks the D form. Peptide text beside a SMILES is read from it. pY = N[C@@H](Cc1ccc(OP(=O)(O)O)cc1)C(=O)O; X1 = O=C(C1(N[*:1])CCCNC1)[*:2]
Biological target: Growth factor receptor-bound protein 2 (Homo sapiens, UniProt P62993)
Assay: Binding affinity to GST-tagged recombinant Grb2 SH2 domain by Biacore assay
How it was run: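 Surface plasmon resonance (Biacore) binding to the Grb2-SH2 domain, reported as Kd. Values are means of two experiments, with standard deviation given.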

Sequence of Growth factor receptor-bound protein 2 (P62993 whole entry, the tested form may be a part): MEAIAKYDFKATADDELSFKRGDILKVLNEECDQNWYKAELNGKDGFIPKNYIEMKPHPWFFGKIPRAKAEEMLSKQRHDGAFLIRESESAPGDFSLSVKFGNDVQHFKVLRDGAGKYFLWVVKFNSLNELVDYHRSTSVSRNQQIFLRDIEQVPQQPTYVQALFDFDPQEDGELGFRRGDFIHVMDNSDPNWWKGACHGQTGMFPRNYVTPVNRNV

| Structure (SMILES) | Kd [µM] |
| --- | --- |
| NC(=O)C[C@H]1NC(=O)C2(CCCCC2)NC(=O)[C@@H](Cc2ccc(OP(=O)(O)O)cc2)NC(=O)C[S@@+]([O-])C[C@H](C(N)=O)NC(=O)[C@@H](Cc2ccc3ccccc3c2)NC1=O (single isomer, unassigned) | 4.8 |
| CC(C)[C@@H]1NC(=O)[C@H](CC(N)=O)NC(=O)C2(CCCNC2)NC(=O)[C@H](Cc2ccc(OP(=O)(O)O)cc2)NC(=O)CSC[C@@H](C(N)=O)NC1=O (some centres not stated) ({CH2CO}-[pY][X1]NVC-NH2; thioether N-5) | 0.359 |

Reference: ChEMBL document CHEMBL1151863, “Discovery of thioether-bridged cyclic pentapeptides binding to Grb2-SH2 domain with high affinity” (Bioorg Med Chem Lett, 2009)
